Our source for the IC50, Ratio and CI values is ChEMBL document CHEMBL4196198, “Terpenoids from Euphorbia pedroi as Multidrug-Resistance Reversers” (J Nat Prod, 2018).

The structures appear in SMILES notation. Where only a bound is given, the exact number is not on record here.

For one series, the system named is NIH3T3. Put plainly: Cytotoxicity against mouse NIH/3T3 cells after 24 hrs by MTT assay. The series is classed as cell-based. The following applies: NIH3T3, 24 h. In outline: (§1)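 Cells seeded at 1 × 10^4 per well, with adherent lines detached by trypsin-EDTA and allowed 4 h attachment at 37 °C, 5% CO2. Compounds in 2-fold serial dilutions for 24 h. MTT for 4 h, SDS/HCl solubilization overnight, OD 550 nm (ref 630 nm) in quadruplicate. Percent growth inhibition calculated vs cell and medium controls; IC50 from fitted curves.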

For series [1], the target named is T1, ATP-dependent translocase ABCB1 (Homo sapiens, UniProt P08183). The series can be described thus: Modulation of human ABCB1 expressed in mouse L5178Y cells assessed as fluorescence activity ratio at 20 uM pretreated for 10 mins followed by rhodamine 123 addition and measured after 20 mins by flow cytometry (reference value: 1.01). It counts as cell-based. On the technique in general: In flow cytometry, cells or beads pass a laser one at a time.
T1 sequence (P08183 whole entry): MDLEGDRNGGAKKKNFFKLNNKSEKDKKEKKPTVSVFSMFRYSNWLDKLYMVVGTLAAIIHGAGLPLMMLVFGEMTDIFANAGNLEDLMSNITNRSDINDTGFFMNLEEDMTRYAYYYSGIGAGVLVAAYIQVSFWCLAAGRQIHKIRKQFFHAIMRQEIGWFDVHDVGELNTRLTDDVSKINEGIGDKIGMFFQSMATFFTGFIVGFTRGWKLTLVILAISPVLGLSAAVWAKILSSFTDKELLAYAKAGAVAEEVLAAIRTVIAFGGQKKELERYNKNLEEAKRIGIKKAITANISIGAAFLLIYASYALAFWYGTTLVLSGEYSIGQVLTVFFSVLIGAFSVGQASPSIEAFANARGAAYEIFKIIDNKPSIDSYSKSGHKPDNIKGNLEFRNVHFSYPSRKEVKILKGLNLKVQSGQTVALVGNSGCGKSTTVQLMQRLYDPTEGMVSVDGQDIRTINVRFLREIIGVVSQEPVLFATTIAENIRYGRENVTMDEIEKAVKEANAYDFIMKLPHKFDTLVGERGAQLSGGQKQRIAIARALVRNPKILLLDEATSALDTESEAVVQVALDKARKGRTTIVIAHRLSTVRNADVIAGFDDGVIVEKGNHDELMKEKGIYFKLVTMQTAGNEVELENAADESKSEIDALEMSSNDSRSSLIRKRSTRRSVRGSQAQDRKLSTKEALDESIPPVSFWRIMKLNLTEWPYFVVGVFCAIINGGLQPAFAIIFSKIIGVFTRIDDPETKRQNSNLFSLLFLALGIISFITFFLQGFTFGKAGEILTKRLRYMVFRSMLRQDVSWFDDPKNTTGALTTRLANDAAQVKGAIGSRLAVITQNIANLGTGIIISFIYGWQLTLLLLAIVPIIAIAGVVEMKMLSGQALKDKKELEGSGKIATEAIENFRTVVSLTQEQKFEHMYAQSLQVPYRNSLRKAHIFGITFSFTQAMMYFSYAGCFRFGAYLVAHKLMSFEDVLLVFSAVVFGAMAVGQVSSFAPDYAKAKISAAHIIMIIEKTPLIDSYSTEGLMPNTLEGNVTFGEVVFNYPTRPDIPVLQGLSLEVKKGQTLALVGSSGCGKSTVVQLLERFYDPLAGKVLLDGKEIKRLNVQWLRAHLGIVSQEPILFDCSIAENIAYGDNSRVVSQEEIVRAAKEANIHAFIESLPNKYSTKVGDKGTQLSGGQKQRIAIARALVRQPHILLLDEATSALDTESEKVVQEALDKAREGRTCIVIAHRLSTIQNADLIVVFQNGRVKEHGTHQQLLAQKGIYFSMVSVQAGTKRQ

The next series deals with MRC5. Put plainly: Cytotoxicity against human MRC5 cells after 24 hrs by MTT assay. The series is classed as cell-based. The following applies: MRC5, 24 h. In a few lines:
as §1
A general note: Tetrazolium assays rely on reduction of a dye to a coloured formazan, in cell work by metabolically active cells.

For a further series, the system named is COLO 205. Put plainly: Cytotoxicity against human COLO205 cells after 24 hrs by MTT assay. The series is classed as cell-based. The settings on record: COLO 205, 24 h. In outline: as §1
Series [2] has as its system L5178Y. The series can be described thus: Antiproliferative activity against mouse L5178Y cells harboring human ABCB1 after 72 hrs by MTT assay. The series is classed as ADME, cell-based. In outline:
(§2)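 L5178Y-PAR and ABCB1-transfected L5178Y-MDR cells seeded at 6 × 10^3 per well. Compounds tested in 2-fold serial dilutions for 72 h. MTT in PBS was added for 4 h, then SDS (10% in 0.01 M HCl) overnight at 37 °C. OD read at 550 nm (reference 630 nm), in quadruplicate. IC50 fitted from dose–inhibition curves; mean ± SD.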

Series [3] addresses T1, ATP-dependent translocase ABCB1. Put plainly: Modulation of ABCB1 (unknown origin) expressed in human COLO320 cells co-expressing LRP assessed as fluorescence activity ratio at 20 uM pretreated for 10 mins followed by rhodamine 123 addition and measured after 20 mins by flow cytometry (reference value: 0.79). The series is classed as cell-based.
In series [4] the test system is L5178Y. The series can be described thus: Antiproliferative activity against mouse L5178Y cells after 72 hrs by MTT assay. It counts as cell-based. In outline: as §2
The next series concerns COLO 320. Put plainly: Cytotoxicity against human COLO320 cells after 24 hrs by MTT assay. The settings on record: COLO 320, 24 h. It counts as cell-based. In a few lines:
as §1

The target in series [5] is T1, ATP-dependent translocase ABCB1. The series can be described thus: Modulation of human ABCB1 expressed in mouse L5178Y cells assessed as fluorescence activity ratio at 2 uM pretreated for 10 mins followed by rhodamine 123 addition and measured after 20 mins by flow cytometry (reference value: 1.01). It counts as cell-based.
The target is the same in series [6]. Put plainly: Modulation of ABCB1 (unknown origin) expressed in human COLO320 cells co-expressing LRP assessed as fluorescence activity ratio at 2 uM pretreated for 10 mins followed by rhodamine 123 addition and measured after 20 mins by flow cytometry (reference value: 0.79). The series is classed as cell-based.
The target is the same in series [7]. Put plainly: Modulation of human ABCB1 expressed in mouse L5178Y cells assessed as potentiation of doxorubicin-induced cytotoxicity by measuring combination index at ED50 measured after 48 hrs by MTT assay. The series is classed as cell-based. In a few lines:
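Checkerboard in L5178Y-MDR cells: doxorubicin diluted 14.7–0.1 μM along one axis, modulator diluted from 2-fold its IC50 along the other, at fixed ratios. Cells at 2 × 10^5/mL, 48 h, MTT read-out. Dose–response curves fitted by Chou median-effect equation, keeping only r > 0.90. CI at 50% inhibition given as mean ± SD of three CI values from different drug ratios.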

For series [8] the target is unchanged. Put plainly: Modulation of ABCB1 (unknown origin) expressed in human COLO320 cells co-expressing LRP assessed as fluorescence activity ratio at 0.2 uM pretreated for 10 mins followed by rhodamine 123 addition and measured after 20 mins by flow cytometry (reference value: 0.79). It counts as cell-based.
Series [9] shares this target. The series can be described thus: Modulation of human ABCB1 expressed in mouse L5178Y cells assessed as fluorescence activity ratio at 0.2 uM pretreated for 10 mins followed by rhodamine 123 addition and measured after 20 mins by flow cytometry (reference value: 1.01). The series is classed as cell-based.

For the molecule `C[C@H](C/C=C/C(C)(C)O)[C@H]1CC[C@@]2(C)[C@@H]3CC[C@H]4C(C)(C)[C@@H](O)CC[C@@]45C[C@@]35CC[C@]12C`, the IC50 in the series on NIH3T3, with MRC5, in the series with COLO 205, with L5178Y [2], in the series on L5178Y [4] and with COLO 320 was above 10 µM each time. In addition, the Ratio in [1] was determined as 67.05; in series [3], 3.45; in [5] it was 10.68; in [6], 1.26.
With `C=C(C)[C@H](O)CC[C@@H](C)[C@H]1CC[C@@]2(C)[C@@H]3CC[C@H]4C(C)(C)[C@@H](O)CC[C@@]45C[C@@]35CC[C@]12C`, the IC50 in the series with NIH3T3, in the series with MRC5, in the series on COLO 205, in the series with L5178Y [2], in the series with L5178Y [4] and in the series with COLO 320 was above 10 µM throughout. The Ratio stood at 43.58 in series [1], 5.91 in series [3], 5.91 in [5] and 0.77 in series [6].
For the molecule `CC1=C2C=C3CC[C@@H]4C(C)(C)/C(=N/O)CC[C@@]4(C)[C@@H]3C[C@H]2OC1=O`, the Ratio in series [1] stood at 4.88; in series [5], 0.96. Also, the CI in series [7] is on record as 0.477. Besides, the IC50 in the series on L5178Y [2] and in the series on L5178Y [4] was above 10 µM in each case.
Consider `CC1=C2C=C3CC[C@@H]4C(C)(C)/C(=N/OC(=O)c5ccccc5)CC[C@@]4(C)[C@@H]3C[C@H]2OC1=O`, for which the Ratio worked out at 56.37 in series [1] and 5.78 in series [5]. Moreover, the CI in series [7] was determined as 0.152. Also, the concentration for half-maximal inhibition (IC50) in the series on L5178Y [2] and with L5178Y [4] was above 10 µM in each case.
Turning to `CC(=O)O/N=C1\CC[C@@]2(C)[C@@H]3C[C@H]4OC(=O)C(C)=C4C=C3CC[C@@H]2C1(C)C`, the Ratio in series [1] came to 38.64; in series [5], 3.02. In addition, the CI in [7] came to 0.501. Also, the IC50 with L5178Y [2] and in the series with L5178Y [4] was above 10 µM in each case.
In the case of `C=C(CC[C@@H](C)[C@H]1CC[C@@]2(C)C(=O)[C@@]3(CC[C@]12C)[C@@H](O)C[C@H]1[C@H](C)[C@@H](O)CC[C@@]13C)C(C)C`, the IC50 in the series on NIH3T3, in the series on MRC5, with COLO 205, in the series on L5178Y [2], with L5178Y [4] and with COLO 320 was above 10 µM in each case. The Ratio is on record as 1.68 in [8]; 96.02 in [1]; 8 in series [3]; 54.38 in series [5]; 2.27 in series [6]; 43.75 in [9]. The CI in series [7] turned out to be 0.872.
In the case of `CC1=C2C=C3CC[C@@H]4C(C)(C)/C(=N/OC(=O)c5ccco5)CC[C@@]4(C)[C@@H]3C[C@H]2OC1=O`, the Ratio in series [1] turned out to be 40.69; in [5], 2.1. Further, the CI in series [7] is reported as 0.454. Also, the concentration for half-maximal inhibition (IC50) with L5178Y [2] and in the series on L5178Y [4] was above 10 µM in each case.
With `CCCC(=O)O/N=C1\CC[C@@]2(C)[C@@H]3C[C@H]4OC(=O)C(C)=C4C=C3CC[C@@H]2C1(C)C`, the Ratio in series [1] was 10.38; in series [5], 1.36. Besides, the CI in [7] is recorded as 0.387. In addition, the IC50 in the series on L5178Y [2] and in the series on L5178Y [4] was above 10 µM throughout.
As for `CC1=C2C=C3CC[C@@H]4C(C)(C)/C(=N/OC(=O)c5cccs5)CC[C@@]4(C)[C@@H]3C[C@H]2OC1=O`, the Ratio in series [1] came out at 7.09; in series [5] it was 1.09. In [7], the CI was 0.324. Further, the IC50 in the series with L5178Y [2] and with L5178Y [4] was above 10 µM in each case.
Take `C=C(CC[C@@H](C)[C@H]1CC[C@@]2(C)C3=C(C(=O)C[C@]12C)[C@@]1(C)CC[C@H](O)[C@@H](C)[C@@H]1CC3=O)C(C)C`: the IC50 in the series with NIH3T3, in the series on MRC5, in the series with COLO 205, in the series with L5178Y [2], with L5178Y [4] and in the series with COLO 320 was above 10 µM in each case. In addition, the Ratio in [1] is given as 30.68; in series [3], 1.84; in series [5] it was 6.14; in series [6], 1.09.
Consider `CC[C@H](CC[C@@H](C)[C@H]1CC[C@H]2[C@@H]3CCC4=CC(=O)CC[C@]4(C)[C@H]3CC[C@]12C)C(C)C`, for which the IC50 with NIH3T3, in the series on MRC5, in the series on COLO 205, in the series with L5178Y [2], in the series on L5178Y [4] and in the series on COLO 320 was above 10 µM throughout. The Ratio turned out to be 22.56 in series [1], 1.34 in series [3], 2.51 in [5] and 0.97 in [6].
On to `CC1=C2C=C3CC[C@@H]4C(C)(C)[C@@H](O)CC[C@@]4(C)[C@@H]3C[C@H]2OC1=O` [HELIOSCOPINOLIDE B], for which the IC50 in the series on NIH3T3, in the series with MRC5, with COLO 205, in the series on L5178Y [2], in the series with L5178Y [4] and in the series on COLO 320 was above 10 µM throughout. The Ratio in series [1] amounted to 8.18; in series [3], 6.78; in series [5] it was 1.7; in series [6], 1.73. Moreover, the CI in [7] came out at 0.652.
For `CC1=C2C=C3CC[C@@H]4C(C)(C)C(=O)CC[C@@]4(C)[C@@H]3C[C@H]2OC1=O` [HELIOSCOPINOLIDE E], the IC50 in the series on NIH3T3, in the series on MRC5, in the series with COLO 205, with L5178Y [2], in the series on L5178Y [4] and in the series with COLO 320 was above 10 µM each time. The Ratio in series [1] stood at 10.23; in [3] it was 0.98; in series [5], 1.84; in series [6], 0.44. Also, the CI in [7] turned out to be 0.367.
On to `CC1(C)CC[C@]2(C(=O)O)CC[C@]3(C)C(=CC[C@@H]4[C@@]5(C)CC[C@H](O)C(C)(C)[C@@H]5CC[C@]43C)[C@@H]2C1` [OLEANOLIC_ACID], for which the IC50 with NIH3T3, with MRC5, in the series on COLO 205, with L5178Y [2], in the series on L5178Y [4] and in the series with COLO 320 was above 10 µM in each case. In addition, the Ratio in series [1] is 1.7; in series [3], 4.71; in series [5] it was 1.06; in [6], 2.1.
